# Measurements from different studies.
# Lines come from different studies, so protocols differ.
# Medium: plasma
SMILES,system,conditions,AUC(0-inf)
C1=C/COCc2cc(ccc2OCCN2CCCC2)Nc2nccc(n2)-c2cccc(c2)COC/1,male Sprague-Dawley rat,"oral, 36 mg/kg",3320 ng·h/mL
C[C@H]1[C@@H](O)O[C@@H]2O[C@@]3(C)CC[C@H]4[C@H](C)CC[C@@H]1[C@@]24OO3,male Sprague-Dawley rat,"oral, 10 mg/kg",271 ng·h/mL
COc1cc(-c2cc(C(C)=O)n3ccccc23)c(OC)cc1Cn1ccnc1,male Sprague-Dawley rat,"oral, 5 mg/kg",2160 ng·h/mL
CONC(=O)c1cccc2c1cc(C)n2-c1nc2c(c(NCc3ccccc3)n1)CCCN2,male Sprague-Dawley rat,"oral, 10 mg/kg, single dose",38.9 ng·h/mL
Cc1nc(Nc2ncc(C(=O)Nc3c(C)cccc3Cl)s2)cc(N2CC[C@H](O)C2)n1,male Sprague-Dawley rat,"oral, 5 mg/kg, single dose",2.71 µM·h
Cn1c(=O)c2[nH]cnc2n(C)c1=O,male Sprague-Dawley rat,"intravenous, 22.5 mg/kg",59400 ng·h/mL
CCOc1c([C@H](C)n2nc(C)c3c(N)ncnc32)cc(Cl)c(F)c1[C@@H]1CNC(=O)C1,male Sprague-Dawley rat,"oral, 2 mg/kg, single dose",4610 ng·h/mL
C=CC(=O)N1CCC([C@@H]2CCNc3c(C(N)=O)c(-c4ccc(Oc5ccccc5)cc4)nn32)CC1,Sprague-Dawley rat,"oral, 16 mg/kg",1460 ng·h/mL
CCCc1nc2c(C)cc(-c3nc4ccccc4n3C)cc2n1Cc1ccc(-c2ccccc2C(=O)O)cc1,male Sprague-Dawley rat,"oral, 8 mg/kg, single dose",1950 ng·h/mL
C[C@H]1Oc2cc(cnc2N)-c2c(nn(C)c2C#N)CN(C)C(=O)c2ccc(F)cc21,male Sprague-Dawley rat,"oral, 10 mg/kg, single dose",3840 ng·h/mL
O=C1CCC(N2Cc3cc(C4CCN(Cc5ccccc5)CC4)ccc3C2=O)C(=O)N1 (stereo not shown),male Sprague-Dawley rat,"intravenous, 1 mg/kg",325 ng·h/mL
COc1ccc(N(Cc2csc(-c3ccccc3)n2)C(=O)CCCCCC(=O)NO)cc1,female Sprague-Dawley rat,"oral, 30 mg/kg",32.4 ng·h/mL
COc1nc(-c2cccc(-c3ccccc3)c2C)ccc1CNCCNC(=O)CCCCCCCCCCC(=O)N1CCN(CCNC(=O)c2cc3c(=O)n4cccc(C)c4nc3n(CCc3cccs3)c2=N)CC1,male Sprague-Dawley rat,"intravenous, 2 mg/kg",1640 ng·h/mL
